Laboratory results from ChEMBL document CHEMBL4425091, “Bafilomycins and Odoriferous Sesquiterpenoids from Streptomyces albolongus Isolated from Elephas maximus Feces” (J Nat Prod, 2016).
≈ marks a conversion by molar mass, not a printed value. Counter-ions that a name gives are not always drawn. Calls of active or inactive are those of the source.

Legend:
Candida parapsilosis [1] = experiment: Antifungal activity against Candida parapsilosis ATCC 22019 at 100 ug/ml after 48 hrs by MTT based microbroth dilution assay; format: functional, organism-based
Cryptococcus neoformans [2] = experiment: Antifungal activity against Cryptococcus neoformans ATCC 208821 at 100 ug/ml after 72 hrs by MTT based microbroth dilution assay; format: functional, organism-based
Caco-2 = experiment: Cytotoxicity against human Caco2 cells assessed as reduction in cell viability by MTT assay; format: functional, cell-based
In short: (§1)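 MTT viability assay in human cancer cell lines. IC50 was defined as a 50% reduction of absorbance relative to the control assay. Adriamycin served as the positive control.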

Bacillus spizizenii = experiment: Antibacterial activity against Bacillus subtilis ATCC 6633 at 100 ug/ml after 24 hrs by MTT based microbroth dilution assay; format: functional, organism-based
Candida albicans [3] = experiment: Antifungal activity against Candida albicans ATCC MYA-2876 at 100 ug/ml after 48 hrs by MTT based microbroth dilution assay; format: functional, organism-based
BGC-823 = experiment: Cytotoxicity against human BGC823 cells assessed as reduction in cell viability by MTT assay; format: functional, cell-based; in short: as §1
NCI-H460 = experiment: Cytotoxicity against human NCI-H460 cells assessed as reduction in cell viability by MTT assay; format: functional, cell-based; in short: as §1
Escherichia coli = experiment: Antibacterial activity against Escherichia coli ATCC 25922 at 100 ug/ml after 24 hrs by MTT based microbroth dilution assay; format: functional, organism-based
SMMC-7721 = experiment: Cytotoxicity against human SMMC7721 cells assessed as reduction in cell viability by MTT assay; format: functional, cell-based; in short: as §1
Staphylococcus aureus = experiment: Antibacterial activity against Staphylococcus aureus ATCC 25923 at 100 ug/ml after 24 hrs by MTT based microbroth dilution assay; format: functional, organism-based
Candida albicans [4] = experiment: Antifungal activity against Candida albicans ATCC MYA-2876 after 48 hrs by MTT based microbroth dilution assay; format: functional; conditions: ATCC MYA-2876, 48 h
In short: (§2)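 MIC by broth microdilution in RPMI-1640 with NaHCO3 and MOPS, pH 7.0. DMSO stocks were 2-fold serially diluted to eight levels, then 10-fold in medium (1.1–0.0086 mg/mL). 10 µL was added to 100 µL yeast suspension: C. albicans and C. parapsilosis at 2 × 10^3 cfu/mL for 48 h; C. neoformans at 5 × 10^4 cfu/mL for 72 h; all at 28 °C. MTT added for 4 h, DMSO solubilization, A570.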

Cryptococcus neoformans [5] = experiment: Antifungal activity against Cryptococcus neoformans ATCC 208821 after 72 hrs by MTT based microbroth dilution assay; format: functional; conditions: ATCC 208821, 72 h; in short: as §2
Candida parapsilosis [6] = experiment: Antifungal activity against Candida parapsilosis ATCC 22019 after 48 hrs by MTT based microbroth dilution assay; format: functional; conditions: Lodderomyces parapsilosis, ATCC 22019, 48 h; in short: as §2

Compound | Activity (Candida parapsilosis [1]) | Activity (Cryptococcus neoformans [2]) | Activity (Caco-2) | Activity (Bacillus spizizenii) | Activity (Candida albicans [3]) | Activity (BGC-823) | Activity (NCI-H460) | Activity (Escherichia coli) | Activity (SMMC-7721) | Activity (Staphylococcus aureus) | IC50 (Caco-2) [µM] | IC50 (BGC-823) [µM] | IC50 (NCI-H460) [µM] | IC50 (SMMC-7721) [µM] | MIC (Candida albicans [4]) [µg/mL] | MIC (Cryptococcus neoformans [5]) [µg/mL] | MIC (Candida parapsilosis [6]) [µg/mL]
CC1(C)C[C@H]2[C@H]1CC[C@@]1(C)C[C@]2(O)CC[C@@H]1O | inactive | inactive | inactive | inactive | inactive | inactive | inactive | inactive | inactive | inactive | – | – | – | – | – | – | –
CO/C1=C\C(C)=C\[C@@H](C)[C@@H](O)[C@@H](C)C/C(C)=C/C=C/[C@H](OC)[C@@H]([C@@H](C)[C@@H](O)[C@H](C)[C@@]2(O)C[C@@H](OC)[C@H](C)[C@@H](C(C)C)O2)OC1=O [BAFILOMYCIN G] | inactive | inactive | – | inactive | inactive | – | – | inactive | – | inactive | > 100 | 69.2 | > 100 | 8.67 | – | – | –
CO/C1=C\C(C)=C\[C@@H](C)[C@@H](O)[C@@H](C)C/C(C)=C/C=C/[C@H](OC)[C@@H]([C@@H](C)[C@@H](O)[C@H](C)[C@@]2(O)C[C@@H](O)[C@H](C)[C@@H](C(C)C)O2)OC1=O [BAFILOMYCIN A1] | inactive | inactive | – | inactive | inactive | – | – | inactive | – | inactive | 5.49 | 6.47 | 12.4 | 2.03 | – | – | –
C[C@H]1CC[C@@H](O)[C@@]2(C)C[C@H](O)CC[C@]12O | – | – | – | – | – | – | – | – | – | – | 42.5 | 47.2 | > 100 | > 100 | 100 (≈ 467 µM) | > 100 | 100 (≈ 467 µM)
CO/C1=C/C(C)=C/[C@@H](C)[C@@H](O)[C@@H](C)C/C(C)=C/C=C/[C@H](OC)C([C@@H](C)[C@@H](O)[C@H](C)C(=O)/C=C/[C@H](C)[C@H](O)C(C)C)OC1=O (stereo not given in full) | inactive | inactive | – | inactive | inactive | – | – | inactive | – | inactive | 14.6 | 9.46 | 49.8 | 9.79 | – | – | –
CO/C1=C\C(C)=C\[C@@H](C)[C@@H](O)[C@@H](C)C/C(C)=C/C=C/[C@H](OC)[C@@H]([C@@H](C)[C@@H](O)[C@H](C)[C@@]2(O)C[C@@H](OC(=O)/C=C/C(N)=O)[C@H](C)[C@@H](C(C)C)O2)OC1=O | – | – | – | – | – | – | – | – | – | – | 2.3 | 0.99 | 2.34 | 1.05 | 100 (≈ 139 µM) | 25 (≈ 34.7 µM) | 1.56 (≈ 2.17 µM)
C[C@H]1[C@@H](O)CC[C@@]2(C)CCCC[C@]12O | inactive | inactive | – | inactive | inactive | – | – | inactive | – | inactive | > 100 | 49.3 | > 100 | > 100 | – | – | –
C[C@@H]1[C@H](O)[C@@H](C)/C=C/C=C/C=C/C=C/C=C/C=C/C=C/[C@H](O[C@@H]2O[C@H](C)[C@@H](O)[C@H](N)[C@@H]2O)C[C@@H]2O[C@](O)(C[C@@H](O)C[C@@H](O)[C@H](O)CC[C@@H](O)C[C@@H](O)CC(=O)O[C@H]1C)C[C@H](O)[C@H]2C(=O)O [AMPHOTERICIN B] | – | – | – | – | – | – | – | – | – | – | – | – | – | – | 1 (≈ 1.08 µM) | 2 (≈ 2.16 µM) | 2 (≈ 2.16 µM)
COc1cccc2c1C(=O)c1c(O)c3c(c(O)c1C2=O)C[C@@](O)(C(=O)CO)C[C@@H]3O[C@H]1C[C@H](N)[C@H](O)[C@H](C)O1 [DOXORUBICIN HYDROCHLORIDE] | – | – | – | – | – | – | – | – | – | – | 0.97 | – | 0.98 | 2.24 | – | – | –
